Measurements pooled from the literature.
Observed: cell growth or viability

COc1ccc2[nH]c(C(=O)Nc3nc(CC(=O)NN=Cc4cccc5ccccc45)cs3)cc2c1 (mixture of isomers) — IC50 (HepG2; MTT): 24.2 µM
O[C@@H](CN1CCN(C(c2ccccc2)c2ccccc2)CC1)c1cc(Cl)cc2c1-c1ccc(Cl)cc1C2 — CC50 (HepG2; 48 h): > 50 µM
O=C(Cc1csc(NC(=O)c2cc3ccccc3[nH]2)n1)NN=Cc1cccc2ccccc12 (mixture of isomers) — IC50 (HepG2; MTT): 36 µM
CCSc1nc(C2CC2)cc(C(F)(F)F)n1 — CC50 (HEK-293T; ATP luminescence; 24 h): > 60 µM
CCCCNCC(O)c1cc(Cl)cc2c1-c1ccc(Cl)cc1C2 (racemic) — CC50 (HepG2; 48 h): 6.4 µM
Clc1ccc(OC2=CC(c3ccc[nH]3)=N/C2=C\NC23CC4CC(CC(C4)C2)C3)cc1 — IC50 (HepG2; MTT; 48 h): 14.5 µM
CC[S+]([O-])c1nc(-c2ccccc2)cc(C(F)(F)F)n1 (stereo not shown) — CC50 (HEK-293T; ATP luminescence; 24 h): > 60 µM
COc1ccccc1C(=O)/C=C/c1cn(Cc2cn(-c3ccnc4cc(Cl)ccc34)nn2)c2ccccc12 — viability (HepG2; MTT; 100 µM; 24 h): > 90%
CCS(=O)(=O)c1nc(C2CC2)cc(C(F)(F)F)n1 — CC50 (HEK-293T; ATP luminescence; 24 h): 29 µM
O[C@@H](CNCCN1CCN(C(c2ccccc2)c2ccccc2)CC1)c1cc(Cl)cc2c1-c1ccc(Cl)cc1C2 — CC50 (HepG2; MTT; 72 h): 27.1 µM
